# T cell HTS: T cell immune modulators affecting CD8 T cell-vesicle binding | 2C CD8+ T cell-vesicle binding, flow cytometry; hits give low values | response (vesicle binding), % at 7 µM | actives 0.068% (n = 330,000);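 active = response, share of CD8 T cells binding vesicles, and their 90th percentile fluorescence all below set limits, cut at about 80% in these data, passing the limit was not always enough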;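 also: values below 100% mean blocked vesicle binding to the CD8+ T cells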
#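 material = purified 2C TCR transgenic mouse naive CD8+ T cells | controls = Unloaded micro-vesicles (low), QL9 vesicles with 0.7% DMSO (high) | detection = cytometric PE anti-B7-1 and Alexa647 anti-CD8 signals after 1% paraformaldehyde fixation | incubation = binding step 1.5 h, 37 °C, antibody labelling 20 min, ice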
# MC4R barr agon: agonists of human melanocortin 4 receptor (MC4R) beta-arrestin; U2OS MC4R beta-arrestin complementation, luminescence; percent of melanotan II response, DMSO zero; activation, % at 8.9 µM; P32245; actives 0.98% (n = 360,000); AID 540308;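 active = activation above a per-plate cutoff, the mean activation of sample wells on that plate plus 3 SD, cut at about 8% in these data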
# Target sequence (P32245 whole entry, looked up): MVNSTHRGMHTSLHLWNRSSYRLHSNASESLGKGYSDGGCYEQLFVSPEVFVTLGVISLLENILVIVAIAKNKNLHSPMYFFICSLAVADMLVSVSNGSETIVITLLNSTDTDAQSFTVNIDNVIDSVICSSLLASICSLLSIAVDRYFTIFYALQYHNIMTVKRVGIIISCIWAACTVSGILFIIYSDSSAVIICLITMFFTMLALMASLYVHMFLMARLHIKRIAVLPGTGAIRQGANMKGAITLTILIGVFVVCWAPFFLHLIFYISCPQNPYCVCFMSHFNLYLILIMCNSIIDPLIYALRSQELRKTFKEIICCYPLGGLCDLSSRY
# EP2 mod: EP2 receptor (human) modulation; P43116; EP2-expressing cells, cAMP HTRF FRET, PGE2 co-stimulation; induction, % at 25 µM; actives 0.83% (n = 260,000);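 active = compounds whose cAMP rise, as percent of the full-agonist control response, exceeds 60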;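 also: rat C6 glioma line stably carrying human EP2 under a CMV promoter; the protocol text gives 20 µM as final concentration; 100% = response of wells given 1 µM PGE2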
# Target sequence (P43116 whole entry, looked up): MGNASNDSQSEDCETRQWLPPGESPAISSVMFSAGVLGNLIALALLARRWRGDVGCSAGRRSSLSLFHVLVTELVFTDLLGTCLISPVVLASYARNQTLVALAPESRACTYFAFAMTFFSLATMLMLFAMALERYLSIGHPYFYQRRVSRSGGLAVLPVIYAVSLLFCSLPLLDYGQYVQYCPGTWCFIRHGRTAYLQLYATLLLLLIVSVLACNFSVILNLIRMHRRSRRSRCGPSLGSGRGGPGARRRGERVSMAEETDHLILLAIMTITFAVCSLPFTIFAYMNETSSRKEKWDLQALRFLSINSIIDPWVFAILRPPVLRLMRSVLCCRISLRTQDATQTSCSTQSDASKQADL
# MC4R antag cAMP: antagonists of human melanocortin 4 receptor (MC4R); P32245; MC4R-expressing cells, MTII-stimulated cAMP, LANCE TR-FRET; inhibition, % at 6.5 µM; actives 0.48% (n = 360,000); AID 540295;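 active = inhibition above its plate's cutoff, the mean of tested wells on that plate plus 3 SD, cut at about 29% in these data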;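 also: 0% = Melanotan II alone and 100% = Melanotan II plus saturating MCL0020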
#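 Material – human MC4R-expressing U2OS cells · Repeats – no replicates · Detection – TR-FRET with Eu-cAMP and labeled anti-cAMP, 671 nm · Times – compound 30 min, challenge 1 h, detection 1 h · Compound – single nominal compound dose of 6.5 µM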
# PGE2 EP2 inh: EP2 receptor (human) inhibition. P43116. C6 glioma cells expressing human EP2, cAMP TR-FRET; cells stimulated with saturating PGE2. inhibition, % at 25 µM. actives 0.52% (n = 260,000);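 active = percent inhibition above 40 after rounding to a whole number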;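 also: rat C6 glioma host cells with rolipram phosphodiesterase inhibitor present; the protocol text gives 20 µM as final concentration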
# Exocytosis inh: lytic granule exocytosis inhibition; AID 651702; inhibition, % at 10 µM; TALL-104 LAMP-1 surface exposure, flow cytometry; cells stimulated with thapsigargin and PMA; actives 0.66% (n = 360,000);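 active = inhibition above about 55%, limit read from the data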
# EP2 confirm: human EP2 receptor cAMP induction, negative in counter-screens; shares compounds with EP2 mod; calls only at 20 µM (by protocol); actives 47% (n = 1,300); C6 glioma EP2 cells, cAMP HTRF induction; plus low (about EC15) PGE2 agonist; AID 1080;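 active = cAMP induction above 50% in the main assay while under 30% in all four parallel counter assays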;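 also: rat C6 glioma cells stably expressing human EP2 receptor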
# Active calls of the source: *; i = inactive; ? = inconclusive; / = no result shown; + = active, no number; ! = not confirmed by another sample. Only some compounds are listed: those with a hit (about 2.6% of all), similar ones and a draw of the others.
SMILES,T cell HTS,MC4R barr agon,EP2 mod,MC4R antag cAMP,PGE2 EP2 inh,Exocytosis inh,EP2 confirm
Cc1ccc(-c2nc(P(=O)(c3ccccc3)c3ccccc3)c(N3CCOCC3)o2)cc1,317.0,-1.7,64.9*,4.7,10.0,-1.9,i
C=CCOc1ccccc1CNc1cccc(F)c1,284.8,1.4,71.5*,9.9,9.6,-0.3,i
CCCCCNC(=O)C(c1cccc2ccccc12)n1c(=O)c(-c2ccco2)nc2ccccc21 (configuration not stated),/,/,/,/,/,-0.4,/
Fc1cccc(CSc2ncnc3c2oc2ccccc23)c1,208.5,0.9,80.0*,12.1,14.6,-0.3,i
CCOC(=O)c1cccc(NC(=O)CCn2c(=O)oc3ccccc32)c1,387.5,-0.7,/,2.8,/,-9.0,/
COc1ccc(C(=O)C[n+]2cc(Br)cc3ccccc32)cc1[N+](=O)[O-],117.8,0.4,/,4.0,/,7.0,/
Cc1ccc(S(=O)(=O)Oc2ccc3ccc(O)cc3c2)cc1,642.9,-1.2,/,-2.5,/,4.5,/
O=c1c2ccccc2sn1-c1ccc(S(=O)(=O)N2CCCCC2)cc1,464.0,-1.4,/,-2.2,13.1,-5.1,/
O=C(N=C1SCC(=O)N1c1ccccc1Cl)c1ccccc1,/,-2.8,67.2*,7.9,6.5,-1.6,i
CC1CCN(c2ccc3nnc(CCC(=O)Nc4ccc(F)c(F)c4)n3n2)CC1,213.4,6.6,/,-6.6,/,7.9,/
Cn1c(=O)c2c(SCc3cccnc3)nc(CC(C)(C)C)nc2n(C)c1=O,575.9,4.5,58.8,10.6,6.3,-1.8,+
CCOC(=O)c1c(NC(=O)CSc2ncnc3[nH]ncc23)sc2c1CCC(C)C2 (configuration not stated),198.3,-3.3,66.1*,10.8,6.8,-1.7,i
O=C(Nc1cccc(C(=O)N2CCCCC2)c1)C1CCCC1,/,-1.6,/,12.6,/,-2.1,/
CN(C)CC#Cc1cncc(C(=O)NNC(=O)Nc2ccc(Cl)cc2)c1,573.9,-2.6,-13.9,4.8,11.7,-2.3,/
CCCN(C(=O)CSc1cc(-c2ccccc2)c2ccc(OC)cc2n1)C1CCS(=O)(=O)C1 (configuration not stated),98.1,-1.2,32.9,3.9,4.1,-3.0,/
O=C1Cc2ccccc2Sc2ccc(O)cc21,202.9,-2.4,-3.5,-1.6,1.4,1.6,/
C=CCCC(=O)Nc1ccc(COC(=O)N2CCOCC2)cc1,163.6,-0.8,11.1,7.7,14.9,3.2,/
COC(=O)c1cn(C(=O)c2cc(C)cc(C)c2)c2ccccc12,158.2,0.8,47.7,0.0,4.7,1.0,/
CC1C/C=C/C=C/C=C/C=C/C(O[C@@H]2O[C@H](C)[C@@H](O)[C@H](N)[C@@H]2O)CC2OC(O)(CC(O)CC3OC3/C=C/C(=O)O1)CC(O)C2C(=O)O (some centres not stated),/,/,28.8,/,/,/,/
COc1ccc(C(=O)/C=C/C(=O)N(Cc2ccccc2OC)C(C(=O)NC2CCCCC2)c2ccncc2)c(O)c1 (configuration not stated),261.0,3.8,-8.1,14.6,6.1,?,/
C=CCn1c(=S)[nH]c2sccc2c1=O,301.9,-4.2,52.9,-3.4,18.0,2.4,i
c1csc(-c2cnc3ccccc3n2)c1,323.8,-0.8,3.1,-1.0,6.8,-0.1,/
Cn1c(=O)c2c(ncn2CCSS(=O)(=O)O)n(C)c1=O,/,/,60.8*,/,6.3,/,i
O=[N+]([O-])c1cccc2ccc(/C=C/c3ccc(F)cc3)nc12,319.3,7.2,4.7,-1.5,5.7,0.4,/
COC(=O)c1nc(NC(=O)C(C)(C)C)n[nH]1,184.3,-2.6,66.2*,0.9,16.3,1.9,i
SMILES,T cell HTS,MC4R barr agon,EP2 mod,MC4R antag cAMP,PGE2 EP2 inh,Exocytosis inh,EP2 confirm
O=C(Nc1ccccc1-c1nc2ccccc2s1)C1=COCCO1,332.4,2.2,73.8*,18.5,4.9,-2.2,i
CCn1nnc(-c2ccccc2NC(=O)c2cc(OC)cc(OC)c2)n1,431.4,1.0,73.9*,8.6,3.1,21.5,+
Cc1ccc(C(=O)c2c(NC(=O)CSc3nnc(N)s3)sc3c2CCCC3)cc1,205.4,-0.7,30.4,-2.0,3.5,-3.6,/
CCCc1cc(=O)n2[nH]c(NCc3ccccc3Cl)nc2n1,562.6,-2.0,29.4,4.2,10.8,-0.8,/
CC(/C=N/n1c(-c2ccc(Cl)cc2)n[nH]c1=S)=C\c1ccco1,220.6,1.8,15.9,10.1,10.4,17.8,/
COc1ccc(NC2=C(Cl)C(=O)N(c3ccccc3)C2=O)c(OC)c1,219.0,0.2,12.5,0.0,2.4,2.5,/
Cc1noc2ncnc(Sc3ccc(Cl)cc3)c12,140.8,3.5,20.5,7.1,17.7,4.1,/
COCCNC(=S)N(CCc1c(C)[nH]c2ccc(C)cc12)Cc1ccco1,738.9,-0.6,-19.6,4.5,6.5,5.3,/
CCOC(=O)c1c(-c2ccc(C)o2)csc1NC(=O)CN1CCOCC1,462.0,-0.7,32.8,4.7,11.0,-2.9,/
Cc1cc(=O)oc(C)c1C(=O)OC(C(=O)c1ccccc1)c1ccccc1 (configuration not stated),165.7,2.4,67.0*,13.6,7.6,0.6,i
CSc1ccc2c(c1)N(CCCN(C)C)c1ccccc1S2,/,/,17.0,/,11.1,/,/
Nc1nc(SCC2CCCCC2[N+](=O)[O-])c2[nH]cnc2n1 (configuration not stated),/,/,-7.0,/,16.4,/,/
O=c1c2cn[nH]c2nc(SCc2ccccc2F)n1-c1ccc(Br)cc1,183.1,0.6,83.1*,4.1,12.8,-2.2,+
COc1ccc(OC)c(/C=C/C(=O)N2CCCc3ccccc32)c1,811.0,2.9,78.6*,2.5,5.1,-0.8,+
O=C(CSc1nnc(COc2ccccc2)n1-c1ccccc1)c1ccccc1,286.5,-0.9,50.5,1.0,10.1,-1.4,i
COc1nccnc1NS(=O)(=O)c1ccc(NC(=S)NC(=O)/C=C/c2ccccc2)cc1,259.7,1.5,-11.9,6.6,27.1,3.7,/
Cc1nc([N+](=O)[O-])c(Br)n1Cc1ccccc1,408.0,-1.6,-14.2,14.6,5.3,-4.1,/
CCCC(=O)Nc1cccn(Cc2ccccc2Br)c1=O,290.1,-1.9,27.5,10.1,/,-0.4,/
OCCCNc1nc(-c2ccc(Br)cc2)nnc1-c1ccc(Cl)cc1,291.7,-1.2,95.1*,21.7,9.3,1.9,+
CCSc1ccccc1C(=O)n1nnc2ccccc21,233.8,-1.2,67.6*,3.7,4.2,14.9,i
